According to ChEMBL document CHEMBL1122945, “Synthesis and antitumor activity of a series of ftorafur analogues: the effect of varying electronegativity at the 1'-position” (J Med Chem, 1985):

Assays:
[1] = Evaluated in vitro for the Cytotoxic activity in the L1210 cell culture screen at 1 uM Maximum cell kill in a 72-h period; format: cell-based; conditions: mouse, L1210 cells; read-out: Inhibition
In short: (§1)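 Compounds were suspended or dissolved in sterile 5 mM phosphate-buffered saline, sonicated 3 min, then serially diluted. L1210 cells were kept in suspension culture in RPMI-1640 with 10% fetal calf serum, penicillin and streptomycin at 37 °C, 98% humidity, 5% CO2. Exponentially growing cells (4 × 10^5 cells/mL) were exposed to compound. Read-out was percent inhibition versus control at maximum cell kill within 72 h, N = 9.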

[2] = Evaluated in vitro for the Cytotoxic activity in the L1210 cell culture screen at 10 uM Maximum cell kill in a 72-h period; format: cell-based; conditions: mouse, L1210 cells; read-out: Inhibition; in short: as §1
[3] = Evaluated in vitro for the Cytotoxic activity in the L1210 cell culture screen at 100 uM Maximum cell kill in a 72-h period; format: cell-based; conditions: mouse, L1210 cells; read-out: Inhibition; in short: as §1
P388 [4] = experiment: Evaluated for the antitumor activity in the P388 lymphocytic leukemia in female CDF1 mice injected intraperitoneally with 10 E-6 tumor cells dosed for 9 days at 20 mg/kg; format: functional, Mus musculus; conditions: route intraperitoneal
In short: (§2)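 P388 leukaemia screen run to NIH protocol in female CDF1 mice (~25 g). 1 × 10^6 cells were given ip on day 0, and compounds were dosed on days 1–9. Six mice per group, with 5-FU and fluorodeoxyuridine as positive internal standards. T/C values were calculated, and T/C above 125% counted as significant activity.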

P388 [5] = experiment: Average days survival of female CDF1 mice bearing lymphocytic leukemia, when 10 E-6 tumor cells were injected intraperitoneally, dosed for 9 days at 20 mg/kg.; format: functional, Mus musculus; conditions: route intraperitoneal
In short: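 P388 lymphocytic leukemia screen per NIH protocol in female CDF1 mice (~25 g), six per group. 1 × 10^6 cells injected ip on day 0. Compound given at 20 mg/kg on days 1–9. Survival of treated mice recorded and T/C calculated, with T/C above 125% taken as significant. 5-FU and fluorodeoxyuridine served as positive internal standards.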

[6] = Evaluated in vitro for the Cytotoxic activity in the L1210 cell culture screen at 100 uM Maximum cell kill in a 72-h period r; format: cell-based; conditions: mouse, L1210 cells; read-out: Inhibition; in short: as §1
P388 [7] = experiment: Evaluated for the antitumor activity in the P388 lymphocytic leukemia in female CDF1 mice injected intraperitoneally with 10 E-6 tumor cells dosed for 9 days at 20 mg/kg;; format: functional, Mus musculus; conditions: route intraperitoneal; in short: as §2
P388 [8] = experiment: Evaluated for the antitumor activity in the P388 lymphocytic leukemia in female CDF1 mice injected intraperitoneally with 10 E-6 tumor cells dosed for 9 days at 20 mg/kg; no significant activity; format: functional, Mus musculus; conditions: route intraperitoneal; in short: as §2

## O=c1[nH]c(=O)n(C2CCCS2)cc1F (configuration not stated)
[1]
  cytotoxicity at 72 h, 1 µM: 16.9%
[2]
  cytotoxicity at 72 h, 10 µM: 52.5%
[3]
  cytotoxicity at 72 h, 100 µM: 68.5%
P388 [4]
  T/C: 100%
P388 [5]
  Average survived: 10.17 days

## O=c1[nH]c(=O)n(C2CCCO2)cc1F (configuration not stated) [TEGAFUR]
[1]
  cytotoxicity at 72 h, 1 µM: 17.2%
[2]
  cytotoxicity at 72 h, 10 µM: 67.5%
[6]
  cytotoxicity at 72 h, 100 µM: 81.8%
P388 [4]
  T/C: 98%
P388 [5]
  Average survived: 10 days

## O=C1CCCC1n1cc(F)c(=O)[nH]c1=O (configuration not stated)
[1]
  cytotoxicity at 72 h, 1 µM: 40%
[2]
  cytotoxicity at 72 h, 10 µM: 49.1%
[3]
  cytotoxicity at 72 h, 100 µM: 65.5%
P388 [7]
  T/C: 103%
P388 [5]
  Average survived: 10.5 days

## O=c1[nH]c(=O)n([C@H]2C[C@H](O)[C@@H](CO)O2)cc1F [FLOXURIDINE]
P388 [4]
  T/C: 149%
P388 [5]
  Average survived: 15.17 days

## O=c1[nH]c(=O)n(C2CCCS2(=O)=O)cc1F (configuration not stated)
[1]
  cytotoxicity at 72 h, 1 µM: 59.2%
[2]
  cytotoxicity at 72 h, 10 µM: 85%
[3]
  cytotoxicity at 72 h, 100 µM: 92%
P388 [8]
  T/C: 119%
P388 [5]
  Average survived: 12.17 days

## O=c1[nH]cc(F)c(=O)[nH]1 [FLUOROURACIL]
[1]
  cytotoxicity at 72 h, 1 µM: 79.8%
[2]
  cytotoxicity at 72 h, 10 µM: 81.2%
[3]
  cytotoxicity at 72 h, 100 µM: 90.3%
P388 [4]
  T/C: 173%
P388 [5]
  Average survived: 17.6 days

## O=c1[nH]c(=O)n(C2CCC[S+]2[O-])cc1F (configuration not stated)
[1]
  cytotoxicity at 72 h, 1 µM: 64.9%
[2]
  cytotoxicity at 72 h, 10 µM: 82.9%
[3]
  cytotoxicity at 72 h, 100 µM: 84.5%
P388 [4]
  T/C: 143%
P388 [5]
  Average survived: 14.5 days
